Calls of active or inactive are those of the source. The rule behind the calls is not given here.
T1: 2-dehydropantoate 2-reductase (Escherichia coli K-12, UniProt P0A9J4)
T1 sequence (P0A9J4 whole entry): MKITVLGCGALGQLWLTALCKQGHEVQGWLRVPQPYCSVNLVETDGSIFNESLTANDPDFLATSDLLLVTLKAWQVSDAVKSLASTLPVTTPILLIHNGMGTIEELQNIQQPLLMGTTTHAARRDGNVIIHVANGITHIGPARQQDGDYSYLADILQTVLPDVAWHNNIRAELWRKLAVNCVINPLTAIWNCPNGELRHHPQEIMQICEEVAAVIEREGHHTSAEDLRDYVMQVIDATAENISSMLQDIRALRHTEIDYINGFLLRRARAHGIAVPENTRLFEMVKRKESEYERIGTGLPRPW

T2: 2-dehydropantoate 2-reductase (Escherichia coli K-12) (UniProt P0A9J4)
T2 sequence (whole entry): T1 sequence (P0A9J4 whole entry)

B1: 2-dehydropantoate 2-reductase (Escherichia coli K-12), P0A9J4 (protein)
chain: T1 sequence (P0A9J4 whole entry)

Legend:
[1] = target: T1, 2-dehydropantoate 2-reductase; experiment: Inhibition of Escherichia coli KPR; type: single protein
Summary of the method: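 His6-tagged E. coli KPR assayed at pH 7.5-7.7. It catalyses ketopantoate reduction with NADPH as cofactor. In the screen, ligand was tested at 1 mM with 20 µM NADPH, 1 mM ketopantoate and 2 nM enzyme. Ki was measured with five inhibitor concentrations against six NADPH concentrations, with NADPH as the varied substrate, and data were fitted to competitive or noncompetitive inhibition equations.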

[2] = target: T2, 2-dehydropantoate 2-reductase (Escherichia coli K-12); experiment: Inhibition of Escherichia coli KPR at 1 mM
Summary of the method: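 Single-point screen of His6-tagged E. coli KPR activity at pH 7.5-7.7. Ligand was tested at 1 mM with 20 µM NADPH, 1 mM ketopantoate and 2 nM enzyme. The result is reported as percent inhibition.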

[3] = target: T1, 2-dehydropantoate 2-reductase; experiment: Binding affinity to Escherichia coli KPR; type: single protein
Summary of the method: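 Isothermal titration calorimetry with His6-tagged E. coli KPR in 0.1 M HEPES/HCl, pH 7.7, at 27 °C. Data were corrected for heat of dilution and fitted to a single-site binding model. For weak ligands (Kd > 100 µM), stoichiometry was fixed at n = 1, determined from active-site titrations with NADPH or NADP+. Errors are from curve fitting for single runs, or SD across multiple experiments.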

[4] = target: T2, 2-dehydropantoate 2-reductase (Escherichia coli K-12); experiment: Inhibition of Escherichia coli KPR at 5 mM
[5] = target: T2, 2-dehydropantoate 2-reductase (Escherichia coli K-12); 11 mM
[6] = target: T2, 2-dehydropantoate 2-reductase (Escherichia coli K-12); experiment: Inhibition of Escherichia coli KPR at 20 mM
[7] = target: 2-dehydropantoate 2-reductase (Escherichia coli) (UniProt P0A9J4); experiment: Inhibition of Escherichia coli KPR

Molecule	Ki [1]	Kd [3]	further results
O=P(O)(O)O [PHOSPHORIC ACID]	27000 µM	–	–
Nc1ncnc2c1ncn2[C@@H]1O[C@H](COP(=O)(O)OP(=O)(O)OCC2OC(O)[C@H](O)[C@@H]2O)[C@@H](O)[C@H]1OP(=O)(O)O (stereo partly drawn)	200 µM	61 µM	Activity [2]: Active
Nc1ncnc2c1ncn2[C@@H]1O[C@H](COP(=O)(O)OP(=O)(O)OCC2OC(O)[C@H](O)[C@@H]2O)[C@@H](O)[C@H]1O (stereo partly drawn)	–	–	inhibition [4]: 0%
Nc1ncnc2c1ncn2[C@@H]1O[C@H](COP(=O)(O)OP(=O)(O)OC[C@H]2OC(O)[C@H](O)[C@@H]2O)[C@@H](O)[C@H]1O (stereo partly drawn) [ADENOSINE DIPHOSPHATE RIBOSE]	–	6300 µM	–
Nc1ncnc2c1ncn2[C@@H]1O[C@H](COP(=O)(O)O)[C@@H](O)[C@H]1O [ADENOSINE PHOSPHATE]	6300 µM	> 5000 µM	Activity [2]: Active
Nc1ncnc2c1ncn2[C@@H]1O[C@H](COP(=O)(O)OP(=O)(O)O)[C@@H](O)[C@H]1O [ADENOSINE DIPHOSPHATE]	1050 µM	360 µM	Activity [2]: Active
Nc1nc2c(ncn2[C@@H]2O[C@H](COP(=O)(O)OP(=O)(O)O)[C@@H](O)[C@H]2O)c(=O)[nH]1	–	373 µM	–
Nc1ncnc2c1ncn2[C@@H]1O[C@H](COP(=O)(O)O)[C@@H](O)[C@H]1OP(=O)(O)O	240 µM	100 µM	Activity [2]: Active
NC(=O)c1ccc[n+]([C@@H]2O[C@H](COP(=O)([O-])O)[C@@H](O)[C@H]2O)c1	–	–	inhibition [4]: 0%
NC(=O)c1cccnc1	–	–	inhibition [5]: 0%
NC(=O)c1ccc[n+]([C@@H]2O[C@H](COP(=O)([O-])OP(=O)(O)OC[C@H]3O[C@@H](n4cnc5c(N)ncnc54)[C@H](O)[C@@H]3O)[C@@H](O)[C@H]2O)c1 [NADIDE]	–	6900 µM	inhibition [6]: 10%
NC(=O)c1ccc[n+]([C@@H]2O[C@H](COP(=O)([O-])OP(=O)(O)OC[C@H]3O[C@@H](n4cnc5c(N)ncnc54)[C@H](OP(=O)(O)O)[C@@H]3O)[C@@H](O)[C@H]2O)c1 [SODIUM beta-NICOTINAMIDE ADENINE DINUCLEOTIDE PHOSPHATE]	–	0.26 µM	–
Nc1nc2c(ncn2[C@@H]2O[C@H](COP(=O)(O)OP(=O)(O)OP(=O)(O)O)[C@@H](O)[C@H]2O)c(=O)[nH]1 [GUANOSINE TRIPHOSPHATE]	–	153 µM	–
NC(=O)c1ccc[n+]([C@@H]2O[C@H](COP(=O)([O-])OP(=O)(O)OC[C@H]3O[C@@H](n4cnc5c(N)ncnc54)[C@H](OP(=O)(O)O)[C@@H]3O)[C@@H](O)[C@H]2O)c1 [NICOTINAMIDE ADENINE DINUCLEOTIDE PHOSPHATE]	–	5.8 µM	–
NC(=O)C1=CN(C2OC(COP(=O)(O)OP(=O)(O)OC[C@H]3O[C@@H](n4cnc5c(N)ncnc54)[C@H](O)[C@@H]3O)[C@H](O)[C@@H]2O)C=CC1 (stereo partly drawn)	–	66 µM	–
Nc1ncnc2c1ncn2[C@@H]1O[C@H](COP(=O)(O)OP(=O)(O)OP(=O)(O)O)[C@@H](O)[C@H]1O [ADENOSINE TRIPHOSPHATE]	610 µM	130 µM	Activity [2]: Active
B1	–	–	Km [7]: 750 µM

From ChEMBL document CHEMBL1145346, “Probing hot spots at protein-ligand binding sites: a fragment-based approach using biophysical methods” (J Med Chem, 2006)
